Data from publication PMC6146057 (ACS chemical neuroscience, 2018).
Substitutions are numbered along the chain they refer to. Values joined by “and” are separate entries in the source; they are usually repeats but may differ in a detail not shown here. Identical values can stand only once.

How the values were obtained:
M1 [1] = molecular target: T1, M1 (Homo sapiens, UniProt P11229); assay: Calcium mobilization assay, high expression human M1 cell line; assay type: cell-based
T1 sequence (P11229 1-460): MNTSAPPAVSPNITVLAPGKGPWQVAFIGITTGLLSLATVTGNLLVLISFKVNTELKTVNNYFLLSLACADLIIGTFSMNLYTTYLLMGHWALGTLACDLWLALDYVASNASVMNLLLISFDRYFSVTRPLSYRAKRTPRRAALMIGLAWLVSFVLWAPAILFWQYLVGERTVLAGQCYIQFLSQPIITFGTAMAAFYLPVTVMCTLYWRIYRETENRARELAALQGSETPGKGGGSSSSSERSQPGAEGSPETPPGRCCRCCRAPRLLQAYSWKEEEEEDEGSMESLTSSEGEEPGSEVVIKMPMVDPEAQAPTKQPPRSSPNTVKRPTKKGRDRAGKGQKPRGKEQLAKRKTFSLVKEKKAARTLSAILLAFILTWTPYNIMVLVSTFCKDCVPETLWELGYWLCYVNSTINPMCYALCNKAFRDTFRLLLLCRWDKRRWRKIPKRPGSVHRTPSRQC
In short: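 Muscarinic receptor-expressing CHO cells were plated at 20,000 cells/well in medium without G418 the day before. They were loaded with 1.15 μM Fluo-4 AM for 45 min at 37 °C in HBSS with 20 mM HEPES and 2.5 mM probenecid. Test compound (10-point 1:3 series, top final 30 μM) was added for 2.5 min, then EC20 ACh for 1 min. Calcium flux was fitted with a four-parameter logistic curve.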

mouse M1 = molecular target: T2, mouse M1 (Mus musculus, UniProt P12657); assay: Calcium mobilization assay, mouse M1 cell line with low expression; assay type: cell-based
T2 sequence (P12657 1-460): T1 sequence (P11229 1-460) with A5V, T254S, R320K, A337G, I413V

M1 [2] = molecular target: T1, M1; assay: M1 PAM potency at increasing ACh concentration; assay type: cell-based; details: for EC50: M1 PAM potency
[3] = Plasma protein binding by equilibrium dialysis, human; assay type: in vitro ADME; details: pH 7.4
In short: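 Plasma spiked with test article was dialysed against 25 mM phosphate buffer, pH 7.4, by equilibrium dialysis for 4 h at 37 °C with shaking. Aliquots from each chamber were matrix-matched, extracted with ice-cold acetonitrile, centrifuged and quantified by LC/MS/MS.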

cytochrome P450 2D6 = cytochrome P450 2D6 (Homo sapiens, UniProt P10635); assay: CYP450 inhibition in human liver microsomes, 2D6; assay type: in vitro ADME
[4] = Rat brain:plasma distribution; assay type: in vivo; details: male, Sprague-Dawley, brain and plasma, intravenous
In short: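 Dual-cannulated male Sprague–Dawley rats received a cassette IV dose of 0.2–0.25 mg/kg per compound via the jugular vein. The vehicle was about 10% ethanol, 40% PEG400 and 50% DMSO. Carotid blood and brain were collected at 0.25 h. Brains were rinsed in PBS, snap frozen and bead-homogenised, and plasma and brain were analysed by LC/MS/MS.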

[5] = Mouse plasma-brain exposure; assay type: in vivo; details: male, C57BL/6J, brain and plasma, intraperitoneal, 100 mg/kg
In short: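 Male C57BL/6J mice aged 7–9 weeks were dosed i.p. with test compound in 10% Tween 80 (1–10 mg/mL, 10 mL/kg). Brain and trunk blood were collected at 0.25 h. Brains were washed in cold saline and frozen on dry ice. EDTA plasma was separated, and both matrices were analysed by LC/MS/MS.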

P-gp = P-gp (Homo sapiens, UniProt P08183); assay: MDCK P-gp efflux and permeability; assay type: in vitro ADME
[6] = Rat PK IV/PO crossover study; assay type: in vivo
In short: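 Male Sprague–Dawley rats with carotid and jugular cannulae (n = 2) were dosed IV at 1.0 mg/kg in 10% EtOH, 50% PEG 400 and 40% saline. For oral dosing, fasted rats received 3 mg/kg by gavage as a microsuspension in 30% Captisol. Carotid blood was sampled from 0.117 to 24 h, and EDTA plasma was analysed by LC/MS/MS. Parameters came from noncompartmental analysis.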

nonhuman primate (NHP) = assay: Nonhuman primate adverse effect assessment; assay type: in vivo
rats = assay: Novel object recognition task; assay type: in vivo, rat
In short: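 Male Sprague–Dawley rats were habituated to the arena. They received vehicle (10% Tween 80) or test compound at 1–10 mg/kg i.p. (1 mL/kg; n = 12) 30 min before a 10 min exposure to two identical objects. After 24 h, one object was replaced by a novel one and exploration was recorded for 3 min. A blinded observer scored exploration, and the recognition index was (novel − familiar)/total exploration time.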

[7] = ACh concentration increased to EC70

Chain of P-gp (P08183 whole entry): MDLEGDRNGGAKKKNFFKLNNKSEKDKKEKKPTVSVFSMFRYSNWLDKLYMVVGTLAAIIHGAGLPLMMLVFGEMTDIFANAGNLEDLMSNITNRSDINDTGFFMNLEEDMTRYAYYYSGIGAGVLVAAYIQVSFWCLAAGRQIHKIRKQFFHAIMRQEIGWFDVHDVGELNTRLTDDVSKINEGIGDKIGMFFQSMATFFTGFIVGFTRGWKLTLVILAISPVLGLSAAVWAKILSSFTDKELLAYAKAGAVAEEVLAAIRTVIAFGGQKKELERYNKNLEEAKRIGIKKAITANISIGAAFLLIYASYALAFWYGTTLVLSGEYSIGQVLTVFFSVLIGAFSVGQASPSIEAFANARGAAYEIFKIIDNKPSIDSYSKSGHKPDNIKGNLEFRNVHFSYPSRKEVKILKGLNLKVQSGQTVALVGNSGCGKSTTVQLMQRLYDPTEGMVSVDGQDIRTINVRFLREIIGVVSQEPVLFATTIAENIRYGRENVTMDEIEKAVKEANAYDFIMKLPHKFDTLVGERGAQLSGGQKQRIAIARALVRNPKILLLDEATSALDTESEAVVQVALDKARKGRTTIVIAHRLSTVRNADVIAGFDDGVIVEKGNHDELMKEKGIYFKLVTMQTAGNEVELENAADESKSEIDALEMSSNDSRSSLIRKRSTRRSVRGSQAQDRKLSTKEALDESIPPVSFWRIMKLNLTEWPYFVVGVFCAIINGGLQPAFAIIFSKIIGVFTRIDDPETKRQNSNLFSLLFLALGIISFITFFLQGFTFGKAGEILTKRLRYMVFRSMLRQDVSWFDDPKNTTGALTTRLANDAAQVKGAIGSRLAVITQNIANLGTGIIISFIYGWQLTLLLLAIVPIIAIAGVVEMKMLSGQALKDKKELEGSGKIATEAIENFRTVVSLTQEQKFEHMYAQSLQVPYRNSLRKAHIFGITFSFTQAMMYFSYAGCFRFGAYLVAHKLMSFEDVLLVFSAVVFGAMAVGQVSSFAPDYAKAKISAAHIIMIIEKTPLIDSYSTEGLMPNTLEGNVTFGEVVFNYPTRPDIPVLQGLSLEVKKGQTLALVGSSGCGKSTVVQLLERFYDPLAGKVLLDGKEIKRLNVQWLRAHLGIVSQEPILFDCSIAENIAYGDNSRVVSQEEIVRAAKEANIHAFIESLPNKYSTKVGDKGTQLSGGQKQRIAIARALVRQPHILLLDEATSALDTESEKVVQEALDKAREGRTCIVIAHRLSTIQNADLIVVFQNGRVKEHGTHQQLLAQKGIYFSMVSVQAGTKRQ
Chain of cytochrome P450 2D6 (P10635 whole entry): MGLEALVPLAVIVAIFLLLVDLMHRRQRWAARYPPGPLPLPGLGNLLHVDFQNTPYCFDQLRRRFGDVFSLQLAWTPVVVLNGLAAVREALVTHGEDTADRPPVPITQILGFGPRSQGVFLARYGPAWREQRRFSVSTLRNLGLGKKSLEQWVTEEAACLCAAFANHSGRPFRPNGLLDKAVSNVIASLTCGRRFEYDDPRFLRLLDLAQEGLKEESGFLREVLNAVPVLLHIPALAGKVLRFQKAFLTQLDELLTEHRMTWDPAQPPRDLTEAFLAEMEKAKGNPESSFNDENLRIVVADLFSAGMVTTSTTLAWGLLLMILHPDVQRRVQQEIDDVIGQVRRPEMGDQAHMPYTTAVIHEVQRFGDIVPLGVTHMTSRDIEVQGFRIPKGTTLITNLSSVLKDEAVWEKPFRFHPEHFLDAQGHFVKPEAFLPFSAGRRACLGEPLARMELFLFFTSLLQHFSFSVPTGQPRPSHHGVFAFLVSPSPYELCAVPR

O=C(N[C@H]1CCCC[C@@H]1O)[C@H]1CN(Cc2ccc(-n3cccn3)cc2)c2ccccc2O1 [VU0486846, (2R)-N-[(1S,2S)-2-Hydroxycyclohexyl]-4-[(4-pyrazol-1-ylphenyl)-methyl]-2,3-dihydro-1,4-benzoxazine-2-carboxamide]
EC50 (M1 [1]; Human M1 CRC EC50, Figure 4A): 308 nM | EC50 (M1 [1]; M1 PAM EC50, human M1, high expression line, EC20 ACh): 310 nM | EC50 (M1 [1]; M1 PAM pEC50, human M1, high expression line, EC20 ACh): 295 nM | EC50 (M1 [1]; M1 agonist activity pEC50, human M1, high expression line, compound alone): 4070 nM and 4270 nM | M1 PAM efficacy, % ACh Max (M1 [1]; human M1, high expression line): 85 ± 2 % ACh Max | M1 agonist activity, % ACh Max (M1 [1]; human M1, high expression line, compound alone): 39 ± 3 % ACh Max and 29 ± 6 % ACh Max | EC50 (mouse M1; M1 PAM EC50, mouse M1 cell line): 600 nM | EC50 (mouse M1; M1 PAM pEC50, mouse M1 cell line): 562 nM | M1 PAM efficacy, % ACh Max (mouse M1; mouse M1 cell line): 77 ± 4 % ACh Max | M1 agonism, % ACh Max (mouse M1; mouse M1 cell line, compound alone): 9 ± 1 % ACh Max | M1 PAM efficacy, % ACh Max (M1 [2]; [7]): 90 ± 1 % ACh Max | EC50 (M1 [2]; [7]): 68 ± 11 nM | EC50 (M1 [2]; very low level of ACh (~EC9)): 430 ± 120 nM | M1 PAM efficacy, % ACh Max (M1 [2]; very low level of ACh (~EC9)): 84 ± 2 % ACh Max | fraction unbound at 4 h [3]: 0.12 | IC50 (cytochrome P450 2D6): 29800 nM | Kp at 0.25 h [4]: 0.18 | Kp uu at 0.25 h [4]: 0.05 | Kp at 0.25 h [5]: 0.67 | Kp uu at 0.25 h [5]: 0.17 | human P-gp substrate (P-gp; MDCK): not a human P-gp substrate | Papp (P-gp; human, MDCK): 30 ×10⁻⁶ cm/s | efflux ratio (P-gp; human, MDCK-MDR1): 0.9 | half-life ([6]; male, Sprague-Dawley, rat, plasma): 1.2 h | Vd ([6]; male, Sprague-Dawley, rat, plasma, intravenous, 1 mg/kg): 1.8 L/kg | clearance ([6]; male, Sprague-Dawley, rat, plasma, iv, 1 mg/kg): 89 mL/min/kg | bioavailability ([6]; male, Sprague-Dawley, rat, plasma, po, 3 mg/kg): 95.9% | Adverse events or cholinergic side effects in PK study ([6]; rat PK study): No adverse events or cholinergic side effects | total plasma levels (nonhuman primate (NHP)): ~ 2 μM | Adverse effects (nonhuman primate (NHP); at achieved plasma levels): without any adverse effects | Effect on recognition memory (rats; 1–10 mg/kg i.p.): dose-dependently enhanced recognition memory | minimum effective dose, novel object recognition (rats; i.p., 30 min pretreatment, memory assessed 24 h later): 3 mg/kg
